RBBP9 inhibitor: inhibitors of human serine hydrolase RBBP9 | O75884 | inhibition, % at 7.94 µM | 220,000 compounds, 0.2% hits | recombinant RBBP9, FP-Rh probe fluorescence polarization;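 active = inhibition above the campaign mean of all tested compounds plus 3 SD, cut at about 14% in these data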
Target sequence (O75884 whole entry, looked up): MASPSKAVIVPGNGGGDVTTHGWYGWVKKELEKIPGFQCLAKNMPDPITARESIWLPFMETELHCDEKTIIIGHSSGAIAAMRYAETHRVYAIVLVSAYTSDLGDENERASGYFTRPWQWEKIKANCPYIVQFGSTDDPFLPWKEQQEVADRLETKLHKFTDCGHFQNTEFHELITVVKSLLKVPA
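Test system – recombinant human RBBP9 · Input – RBBP9 2.5 µM in dispensing solution, pre-mixing · Medium – Tris buffer pH 8.0, NaCl, Pluronic · Schedule – preincubation 30 min plus labeling 45 min at 25 °C · Measured by – fluorescence polarization · Measure – % inhibition · Controls – DMSO and no-protein wells · Replicates – one well per compound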
PABP1 MLLE inh: blocks PAM2 peptide binding to the PABP1 MLLE domain. inhibition, % at 20 µM. 360,000 compounds, 0.36% hits. GST-MLLE / FITC-PAM2 fluorescence polarization. P11940; in the data active = inhibition above about 35%, passing the limit was not always enough
TCR-CD3 inh: inhibitors of human TCR-CD3 interaction | TAMRA-labeled TCR probe fluorescence, biochemical | inhibition, % at 9.4 µM | 360,000 compounds, 0.37% hits; in the data active = inhibition above about 19%;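 also: recombinant mutant TCR 2C K166C tagged with TAMRA read by polarization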
eIF4H inh: inhibitors of RNA binding by human eIF4H; inhibition, % at 35 µM; AID 2012; eIF4H fluorescence polarization binding assay; 290,000 compounds, 0.94% hits;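 also: calls also rest on retests at 20 µM and on dose response follow-up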
PABP FP inh: PABP-poly(A) binding inhibition | PABP-poly(A) RNA binding, fluorescence polarization | calls only at 35 µM | 290,000 compounds, 1% hits;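 also: calls also rest on retests at 20 µM and on dose response follow-up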
A number is an active result; – = inactive; ? = inconclusive; · = not tested or not shown; + = active, no number. Sampled rows, rich in hits. Any-hit rate of the full collection: about 1.6%. Unless noted, no rule for the calls is given here.

SMILES	RBBP9 inhibitor	PABP1 MLLE inh	TCR-CD3 inh	eIF4H inh	PABP FP inh
COC(=O)c1ccc2nc(-c3ccc(Cl)cc3)c(Cc3ccccc3)n2c1	·	·	–	·	·
CCC(CC)C(=O)NCc1ccc2c(c1)cc(C)n2C	–	–	–	–	–
Nc1nonc1C(=O)N/N=C/c1ccc(-c2cccc(C(=O)O)c2)o1	–	·	·	55.0	–
O=C(CSc1ccc(-c2ccco2)nn1)c1ccc(F)cc1	–	–	–	–	+
O=C1NN(c2ccc(F)cc2)C(=O)/C1=C\C=C\c1ccco1	–	–	–	88	+
Nc1[nH]c(C(=O)c2ccccc2)c(-c2ccc3ccccc3c2)c1C(=O)NCc1ccc(-c2ccccc2)cc1	·	·	–	·	·
Cc1c(NC(=O)C(C)OC(=O)/C=C/c2ccco2)c(=O)n(-c2ccccc2)n1C (stereo not given)	–	–	–	77.5	+
Cc1ccc(C(=O)CNc2cccc([N+](=O)[O-])c2)cc1	–	41	–	–	–
CCCN(CCC)C(=S)NC(=O)c1ccc(-c2ccccc2)cc1	–	38.8	–	–	–
CCOC(=O)C(CSCC(=O)c1ccc(Cl)cc1Cl)NC(=O)OC(C)(C)C (stereo not given)	–	49	–	–	–
Nc1ccn([C@@H]2O[C@H](C(=O)N[C@H](Cc3ccccc3)C(=O)N3CCN(C(=O)N4CCCCC4)CC3)[C@@H](O)[C@H]2O)c(=O)n1	·	·	–	·	·
CN(C)c1oc(-c2ccccc2Cl)nc1C#N	–	–	–	–	–
O=C(c1cc(-c2ccco2)nc2ccccc12)N1CCN(Cc2ccccc2)CC1	·	–	–	·	·
O=C1CC(O)C(Cc2ccccc2)N1 (stereo not given)	·	·	–	·	·
CCc1c(-c2cccc(F)c2)ncn1CCc1ccccc1OC	·	·	–	·	·
Oc1[nH]c(=S)sc1/C=C1\C(c2ccccc2)=Nc2ccccc21	–	–	–	57	–
COc1ccccc1NCCC(=O)OCC(=O)NCc1ccco1	–	–	–	96	+
Cc1cc2c(c(=O)o1)[C@@]1(C(=O)N(C)c3ccccc31)C1=C(CC3(CCCCC3)OC1=O)O2	·	·	–	·	·
NC(=O)c1ncn2c(=O)n(CCCl)nnc12	·	·	–	·	·
O=C1N=C(N2C=CC(=C3C=CNC=C3)C=C2)/C(=C/N=NC(=O)c2ccccc2O)S1	·	48	–	·	·
NC(=O)/C(=C/c1ccco1)NC(=O)c1ccc(Br)o1	–	–	–	·	·
COc1ccc(C(C)=O)cc1CSC(=S)N1CCSCC1	·	·	–	·	·
O=C(N/N=C/c1ccc(O)cc1)c1ccncc1	·	–	–	–	–
N#C/C(=C(\O)Cc1ccccc1)c1nc2ccccc2[nH]1	–	–	–	–	–
Cc1ccc2c(Cl)cc(Cl)c(OCC(=O)NCc3ccco3)c2n1	–	·	·	98	+
SMILES	RBBP9 inhibitor	PABP1 MLLE inh	TCR-CD3 inh	eIF4H inh	PABP FP inh
Cc1onc(-c2ccccc2)c1C(=O)NC(=S)NNC(=O)c1ccncc1	–	41.6	–	–	–
O=c1cc(CSc2nnnn2-c2ccccc2)[nH]c2[nH]n(-c3ccccc3)c(=O)c12	–	–	–	79	+
COc1ccc2c(C)cc(SCC(=O)N3CCOCC3)nc2c1	–	–	–	124	+
CO/N=C/c1ccc(N2CCOCC2)c([N+](=O)[O-])c1	–	–	–	–	–
COCc1[nH]nc2c1C(c1ccccc1)N(Cc1ccccc1)C2=O (stereo not given)	·	·	–	·	·
CCC(CC)CN1CCC(CN2C(=S)NC[C@@H]2Cc2ccccc2)CC1	·	·	–	·	·
COc1ccccc1C(=O)N1CCC2CCN(C(=O)c3ccccc3)C2C1 (stereo not given)	·	·	–	·	·
CC1C2(C)OC(=N)C(C#N)(C(C)O2)C1(C#N)C#N (stereo not given)	–	64.0	·	–	–
COc1ccc(NC(=O)CSc2ccccc2)cn1	–	42	–	–	–
O=C(NN1C(=O)/C(=C/c2ccc(O)cc2)SC1=S)c1ccccc1O	·	–	–	–	+
COc1ccc(C(=O)OCC(=O)NCc2ccco2)cc1OC	–	–	–	89	–
C=CCC12C[C@@]3(O[C@H](c4ccc(C(F)(F)F)cc4)N=C3C[C@H](c3ccc(OC)cc3)[C@H]1C)N(Cc1ccc3c(c1)OCO3)C2=O	·	·	–	·	·
C[C@H](O)[C@@H]1C(=O)N2CCc3c([nH]c4c(-c5ccccc5)cccc34)[C@@H]2C[C@@H]1N(C)C(=O)OCc1ccccc1	·	·	–	·	·
Cc1cc(C)c(O)c(C(=O)CC2CC(=O)NC(=O)C2)c1	·	·	–	·	·
CCOC(=O)N[C@H](C(=O)N1CCC[C@H]1C(=O)NCCc1ccccc1Cl)c1ccccc1	·	·	–	·	·
Cc1cc2cc(CNC(=S)NCc3ccccc3)ccc2n1C	–	–	–	–	–
CC(=O)c1ccc2c(c1)N(CCCN(C)C)c1ccccc1S2	·	50	–	·	·
S=C(c1ccc(-c2ccccc2Cl)o1)N1CCOCC1	–	41	·	–	–
Cc1cccc(OCC(=O)N(Cc2cccs2)C2CCS(=O)(=O)C2)c1C (stereo not given)	–	–	–	83	–
N#C/C(=C\c1cccnc1)C(=O)Nc1ccccc1[N+](=O)[O-]	·	–	–	66.5	+
CCOc1ccc(C(=O)NC(=S)N(Cc2ccccc2)Cc2ccccc2)cc1	–	–	–	–	–
CC1=NC(=O)C(N=Nc2cccc(C(=O)O)c2)N1c1ccccc1 (stereo not given)	–	–	–	13.4	+
O=C(O)C1Nc2c(Cl)cc(Cl)cc2C2C=CCC12 (stereo not given)	·	–	·	84.3	+
Cc1ccccc1-n1c(SCC(=O)Nc2ccccc2)nc2nc3c(cc2c1=O)CCCC3	–	–	–	+	–
COc1ccc(OCCCC(=O)OCC(=O)Nc2ncc(Cl)cc2Cl)cc1	·	45	–	·	·
SMILES	RBBP9 inhibitor	PABP1 MLLE inh	TCR-CD3 inh	eIF4H inh	PABP FP inh
N#C/C(=C(/O)COC(=O)c1ccccc1O)c1nc2ccccc2s1	–	–	–	–	+
COC(=O)C1(F)C(=O)NC(=O)NC1OC (stereo not given)	·	·	–	·	·
CCCCCCCn1c(NC(=O)CC)nc2ccccc21	–	–	–	74	+
COc1ccc(NC(=O)c2cccc(S(=O)(=O)N3CCOCC3)c2)cc1	·	–	–	–	–
Cc1cccc(/C=N/NC(=O)Cc2ccc(Cl)cc2)c1O	·	–	–	–	–
CSc1nc(NCCN(C)C)c2sc3nc(-c4ccco4)c4c(c3c2n1)CCC4	·	–	–	·	·
O=C(NCc1ccccc1)[C@@H]1CCCN1C(=O)[C@H]1CCCN1C(=O)c1cccc2ccccc12	·	·	–	·	·
CCOC1=C2CN(S(=O)(=O)c3ccc(C)cc3)[C@@H](c3ccccc3)C[C@H]2[C@H]2C(=O)N(c3ccccc3)C(=O)[C@H]2C1	·	48.8	–	·	·
